Experimental data reported in ChEMBL document CHEMBL1149594, “Synthesis and HCV inhibitory properties of 9-deaza- and 7,9-dideaza-7-oxa-2'-C-methyladenosine” (Bioorg Med Chem, 2007).

Key:
Hepatitis C virus [1] = experiment: Antiviral activity against HCV genotype 1b in Huh7 cells assessed as inhibition of viral RNA replication after 24 hrs by ribonuclease protection assay; format: functional, organism-based, Hepacivirus hominis; conditions: Huh-7, 24 h
Outline: (§1)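 Huh-7 (HB-1) cells carrying a subgenomic bicistronic neomycin-resistance replicon from HCV genotype 1b. Compound incubated with cells 24 h or 72 h. Intracellular replicon RNA then quantified by in situ ribonuclease protection. EC50 taken as the mean of at least two separate determinations.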

[2] = Cytotoxicity against Huh7 cells after 24 hrs by MTS assay; format: cell-based, Huh-7; conditions: human
Outline: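 Nucleoside cytotoxicity in the replicon-bearing Huh-7 cells, measured by MTS assay after 24 h exposure. Result expressed as CC50.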

Hepatitis C virus [3] = experiment: Antiviral activity against HCV genotype 1b in Huh7 cells assessed as inhibition of viral RNA replication after 72 hrs by ribonuclease protection assay; format: functional, organism-based, Hepacivirus hominis; conditions: Huh-7, 72 h; outline: as §1

Row | Structure (SMILES) | EC50 (Hepatitis C virus [1]) [µM] | CC50 at 24 h [2] [µM] | EC50 (Hepatitis C virus [3]) [µM]
1 | C[C@@]1(O)[C@H](O)[C@@H](CO)O[C@H]1c1coc2c(N)ncnc12 | 22 | > 100 | 8.1
2 | C[C@@]1(O)[C@H](O)[C@@H](CO)O[C@H]1c1c[nH]c2c(N)ncnc12 | > 100 | > 100 | 59.7
3 | C[C@@]1(O)[C@H](O)[C@@H](CO)O[C@H]1n1cnc2c(N)ncnc21 | 0.25 | > 100 | 0.2
4 | C[C@@]1(O)[C@H](O)[C@@H](CO)O[C@H]1n1ccc2c(N)ncnc21 [BETA-2'-C-METHYL-7-DEAZA-ADENOSINE] | 0.3 | > 100 | 0.11
5 | CC(C)[C@H](N)C(=O)O[C@@H]1[C@@H](CO)O[C@@H](n2ccc(N)nc2=O)[C@]1(C)O [VALOPICITABINE] | 7.45 | > 100 | 1.5
